Reference: ChEMBL document CHEMBL4024790 (J Med Chem, 2018)
Active and inactive are the calls of the source. No cut-off for these calls is given here.

Key:
[1] = organism: Mus musculus; test: Increase in cGMP level in CD-1 mouse brain hippocampus by immunoassay; assay type: functional
How it was run: (§1)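 CD-1 mice given compound; brains fixed by focused microwave irradiation, and cortex, striatum and hippocampus dissected and homogenized in 0.5 N HCl, then centrifuged. cGMP in the supernatant measured by enzyme immunoassay. Unbound brain concentration taken from satellite animals. Dose-response and time-course data combined, and a linear Cbu–cGMP model fitted. The Cbu E50 is the projected Cbu giving a 50% rise in cGMP. Statistics by one-way ANOVA with Fisher's PLSD, p<0.05.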

[2] = tested on: Liver; test: Drug metabolism in rat liver microsomes assessed as 3-(7-methyl-5-(1-methyl-5-(5-(trifluoromethyl)pyridin-2-yl)-1H-pyrazol-4-yl)imidazo[1,5-f][1,2,4]triazin-4-ylamino)propanoic acid formation at 1 to 50 uM after 1 hr by LC-MS/MS analysis; assay type: ADME, microsome
How it was run: (§2)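 Rat, dog or human liver microsomes or hepatocytes (P450 0.35–0.5 µM final) incubated with compound at 1, 10 or 50 µM in 100 mM phosphate buffer with 1 mM NADP regenerating system, 37°C for 1 h; quenched with 4 volumes acetonitrile, centrifuged, supernatant evaporated, reconstituted in 5% aqueous acetonitrile and analysed by reversed-phase LC.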

[3] = molecular target: T1, cGMP-dependent 3',5'-cyclic phosphodiesterase (Rattus norvegicus, UniProt Q01062); test: Displacement of radiolabeled 4-(azetidin-1-yl)-3-[5-[4-(trifluoromethyl)phenyl]-1H-pyrazol-4-yl]-1-(tritritiomethyl)pyrazolo[3,4-d]pyrimidine from PDE2A in rat striatal membranes after 30 mins by liquid scintillation counting method; assay type: cell membranes, Striatum, Membrane
T1 sequence (Q01062 whole entry): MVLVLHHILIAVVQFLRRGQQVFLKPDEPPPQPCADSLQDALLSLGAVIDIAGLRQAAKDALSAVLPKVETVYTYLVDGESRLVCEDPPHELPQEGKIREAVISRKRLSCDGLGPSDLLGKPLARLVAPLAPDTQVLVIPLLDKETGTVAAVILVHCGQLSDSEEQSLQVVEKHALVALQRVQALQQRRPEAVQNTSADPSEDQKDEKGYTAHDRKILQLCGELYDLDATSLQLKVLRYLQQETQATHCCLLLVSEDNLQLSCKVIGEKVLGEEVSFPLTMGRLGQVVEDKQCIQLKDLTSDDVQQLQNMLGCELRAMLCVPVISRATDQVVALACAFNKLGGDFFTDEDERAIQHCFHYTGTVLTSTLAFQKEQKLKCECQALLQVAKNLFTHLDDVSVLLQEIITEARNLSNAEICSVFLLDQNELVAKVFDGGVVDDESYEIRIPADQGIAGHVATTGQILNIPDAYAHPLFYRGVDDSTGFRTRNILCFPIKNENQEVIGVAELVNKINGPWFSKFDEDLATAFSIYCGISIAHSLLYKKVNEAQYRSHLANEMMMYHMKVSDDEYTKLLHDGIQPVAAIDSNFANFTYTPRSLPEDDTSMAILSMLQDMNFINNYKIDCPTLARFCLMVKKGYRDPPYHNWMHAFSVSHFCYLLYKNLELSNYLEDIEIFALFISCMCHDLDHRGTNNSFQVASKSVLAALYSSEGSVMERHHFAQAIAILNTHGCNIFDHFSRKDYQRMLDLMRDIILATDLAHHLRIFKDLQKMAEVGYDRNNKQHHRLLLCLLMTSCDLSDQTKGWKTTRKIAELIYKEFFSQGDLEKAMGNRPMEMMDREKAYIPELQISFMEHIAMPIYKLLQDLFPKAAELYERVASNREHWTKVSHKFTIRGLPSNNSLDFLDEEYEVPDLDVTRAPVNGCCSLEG

[4] = tested on: Rattus norvegicus; test: Effect on risperidone-induced antipsychotic activity in Long Evans rat at 0.32 to 3.2 mg/kg, sc by conditioned avoidance responding assay; assay type: functional, organism-based
How it was run: (§3)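 Rats dosed SC at 0.32, 1.0 and 3.2 mg/kg; conditioned avoidance responding also run in combination with risperidone 0.032 mg/kg.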

[5] = organism: Mus musculus; test: Increase in cGMP level in CD-1 mouse brain hippocampus assessed per nM of unbound brain concentration by immunoassay; assay type: functional; how it was run: as §1
[6] = molecular target: Cytochrome P450 2C9 (Homo sapiens, UniProt P11712); test: Inhibition of recombinant human CYP2C9; assay type: ADME; details: recombinant enzyme
Chain of Cytochrome P450 2C9 (P11712 whole entry): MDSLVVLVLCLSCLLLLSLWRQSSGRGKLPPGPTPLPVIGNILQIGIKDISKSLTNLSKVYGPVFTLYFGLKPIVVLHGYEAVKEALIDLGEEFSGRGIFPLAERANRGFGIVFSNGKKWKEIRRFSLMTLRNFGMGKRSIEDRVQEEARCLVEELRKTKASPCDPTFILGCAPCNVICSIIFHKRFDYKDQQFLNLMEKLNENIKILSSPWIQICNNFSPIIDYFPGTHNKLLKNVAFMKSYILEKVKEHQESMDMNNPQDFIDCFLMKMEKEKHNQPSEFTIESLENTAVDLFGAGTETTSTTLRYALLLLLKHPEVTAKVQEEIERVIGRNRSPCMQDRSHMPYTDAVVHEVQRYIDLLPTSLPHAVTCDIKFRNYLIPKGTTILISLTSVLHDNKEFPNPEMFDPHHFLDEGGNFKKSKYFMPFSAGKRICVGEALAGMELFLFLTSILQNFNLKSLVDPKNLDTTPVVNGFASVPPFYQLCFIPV

[7] = Ratio of unbound brain concentration to unbound plasma concentration in po dosed Cynomolgus monkey; assay type: ADME, organism-based, Macaca fascicularis; details: brain and plasma, read-out: K(p,uu,brain)
[8] = tested on: Rattus norvegicus; test: Reversal of ketamine-induced working memory deficit in Long Evans rat at 0.032 to 0.32 mg/kg, sc by radial arm maze assay
[9] = tested on: Liver; test: Drug metabolism in dog liver microsomes assessed as 1-(7-methyl-5-(1-methyl-5-(5-(trifluoromethyl)pyridin-2-yl)-1H-pyrazol-4-yl)imidazo[1,5-f][1,2,4]triazin-4-yl)azetidin-3-ol formation at 1 to 50 uM after 1 hr by LC-MS/MS analysis; assay type: ADME, Canis lupus familiaris, microsome; how it was run: as §2
[10] = organism: Mus musculus; test: Increase in cGMP level in CD-1 mouse brain cortex by immunoassay; assay type: functional
How it was run: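 CD-1 mice dosed SC (solution in 20% SBE-β-CD with 2 molar equivalents 1N HCl, 1 mL/kg); euthanized by focused microwave irradiation of brain; cortex, striatum, hippocampus homogenized in 0.5 N HCl, centrifuged; cyclic nucleotides in supernatant by enzyme immunoassay. Unbound brain exposure from satellite animals; dose-response and time-course data combined with linear model; one-way ANOVA with Fisher's PLSD.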

[11] = tested on: Rattus norvegicus; test: Effect on spontaneous locomotor activity in Long Evans rat at 0.32 to 3.2 mg/kg, sc; assay type: ADME, organism-based; details: in vivo; how it was run: as §3
[12] = molecular target: T2, Cytochrome P450 1A2 (Homo sapiens, UniProt P05177); test: Time-dependant inhibition of recombinant human CYP1A2; assay type: ADME; details: recombinant enzyme
T2 sequence (P05177 whole entry): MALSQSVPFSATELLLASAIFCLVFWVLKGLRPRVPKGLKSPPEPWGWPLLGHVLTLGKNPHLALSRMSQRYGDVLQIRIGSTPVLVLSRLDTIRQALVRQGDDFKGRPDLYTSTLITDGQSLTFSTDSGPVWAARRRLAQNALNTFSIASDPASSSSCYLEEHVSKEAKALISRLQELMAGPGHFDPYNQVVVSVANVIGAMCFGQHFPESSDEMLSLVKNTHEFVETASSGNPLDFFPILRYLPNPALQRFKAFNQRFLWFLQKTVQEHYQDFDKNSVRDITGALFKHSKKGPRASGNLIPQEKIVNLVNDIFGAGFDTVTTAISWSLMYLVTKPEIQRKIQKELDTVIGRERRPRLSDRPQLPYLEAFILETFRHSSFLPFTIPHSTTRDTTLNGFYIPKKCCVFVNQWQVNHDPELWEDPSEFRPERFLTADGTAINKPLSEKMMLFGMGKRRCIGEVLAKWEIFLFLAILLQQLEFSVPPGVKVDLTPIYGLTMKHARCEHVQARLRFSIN

[13] = Ratio of unbound brain concentration to unbound plasma concentration in po dosed beagle dog; assay type: ADME, organism-based, Canis lupus familiaris; details: brain and plasma, read-out: K(p,uu,brain)
How it was run: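 Compound given sc to mice, iv and/or sc to rats, po to dogs and sc to monkeys; sc doses as a solution in 20% SBE-BCD + 2 molar equiv 1N HCl. Plasma, whole brain and CSF taken at matched times from 2 min to 24 h and quantified by LC-MS/MS. Fraction unbound in plasma and brain homogenate (diluted 4-fold, dilution factor 5 applied) by 6 h equilibrium dialysis against phosphate buffer at 37°C.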

- Drug metabolism [2]: Metabolite_Detected
- Ki [3]: 4.2 nM
- inhibition (INH) [6]: Not Active
- Kp uu [7]: 0.6
- Drug metabolism [9]: Metabolite_Detected
- TDI [12]: Not Active
- Kp uu [13]: 0.58
Structure (SMILES): Cc1nc(-c2cnn(C)c2-c2ccc(C(F)(F)F)cn2)c2c(N3CCC3)ncnn12 [PF-05180999]
- Activity [1]: Dose-dependent effect
- Activity [4]: inactive
- Activity [5]: 0.43%
- Activity [8]: Active
- Activity [10]: Dose-dependent effect
- Activity [11]: Non-Toxic
